NBT positive cells and IC50 data for twelve molecules are collected here from ChEMBL document CHEMBL1130401, “Retinoic acid conjugates as potential antitumor agents: synthesis and biological activity of conjugates with Ara-A, Ara-C, 3(2H)-furanone, and aniline mustard moieties” (J Med Chem, 1997).

In brackets after ≈: the same amount, converted by molar mass.

Test [1] has as its system HL-60. The test is described as follows: (§1) Differentiating activity of compound in HL60 cells at conc 1 ug/mL. The test is classed as functional, Homo sapiens. Put shortly:
(§2)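 10⁶ HL-60 cells were exposed to compound for 6 days, then resuspended in RPMI-1640 with 20% FBS and 2 mM L-glutamine. An equal volume of fresh NBT solution (2 mg/mL, with PMA 200 ng/mL in PBS pH 7.2) was added and incubated 40 min at 37 °C with shaking. Cells were chilled, pelleted and resuspended. Formazan-positive cells were counted by hemocytometer (≥200 cells scored). Untreated cultures served as controls.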

In test [2] the test system is HL-60. The test is described as follows: The cytotoxic activity in HL-60 cells. It is filed as functional, cell-based. Particulars: Homo sapiens. Put shortly:
(§3)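 HL-60 cells from ATCC. Each well received 7.5 × 10⁴ cells plus test compound. Cells grew for 72 h at 37 °C in humidified, CO₂-controlled air, with growth linear over this period. Cells were then counted in a Coulter counter. IC50 is the concentration that cut cell number by 50%.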

The subject of test [3] is HL-60. The test is described as follows: (§4) Differentiating activity of compound in HL60 cells at conc 4 ug/mL. The test is classed as functional, Homo sapiens. In a few lines:
as §2

The subject of test [4] is HL-60. The test is described as follows: Differentiating activity of compound in HL60 cells at conc 0.08 ug/mL. The test is classed as functional, Homo sapiens. Put shortly:
as §2

The subject of test [5] is HL-60. The test is described as follows: Differentiating activity of compound in HL60 cells at conc 0.32 ug/mL. It is filed as functional, Homo sapiens. Put shortly: as §2
Test [6] concerns HL-60. Nature of the test: Differentiating activity of compound in HL60 cells at conc 0.05 ug/mL. The test is classed as functional, Homo sapiens. In a few lines:
as §2

Test [7] concerns HL-60. The test is described as follows: Differentiating activity of compound in HL60 cells at conc 0.2 ug/mL. It is filed as functional, Homo sapiens. In a few lines: as §2
Test [8] deals with HL-60. Nature of the test: Cytotoxic activity in HL-60 cells. It is filed as functional, cell-based. Particulars: Homo sapiens. Put shortly:
as §3

For test [9], the system named is HL-60. The test is described as follows: Differentiating activity of compound in HL60 cells at conc 0.5 ug/mL. It is filed as functional, Homo sapiens. Put shortly: as §2
The test system of test [10] is HL-60. Nature of the test: Differentiating activity of compound in HL60 cells at conc 2 ug/mL. It is filed as functional, Homo sapiens. In a few lines: as §2
Test [11] deals with HL-60. The description is as §4. It is filed as functional, Homo sapiens. In a few lines:
(§5)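 HL-60 (ATCC) cells exposed to compound for 6 days; 10⁶ cells resuspended in 1 mL RPMI-1640 with 20% FBS and 2 mM L-glutamine, mixed with 1 mL fresh NBT (2 mg/mL) containing PMA 200 ng/mL in PBS pH 7.2, 40 min at 37 °C shaking, ice-stopped, pelleted. Formazan-positive cells counted by hemocytometer light microscopy, ≥200 cells scored; value = % NBT-positive cells.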
This is another data set of the same source.

For test [12], the system named is HL-60. The description is as §1. The test is classed as functional, Homo sapiens. In a few lines:
as §5
The source holds these as a separate data set.

The subject of test [13] is HL-60. The test is described as follows: Differentiating activity of compound in HL60 cells at conc 0.4 ug/mL. It is filed as functional, Homo sapiens. Put shortly: as §2
The subject of test [14] is HL-60. Nature of the test: Differentiating activity of compound in HL60 cells at conc 0.016 ug/mL. The test is classed as functional, Homo sapiens. In a few lines:
as §2

The subject of test [15] is HL-60. The test is described as follows: Differentiating activity of compound in HL60 cells at conc 1.4 ug/mL. It is filed as functional, Homo sapiens.
For test [16], the system named is HL-60. The test is described as follows: Differentiating activity of compound in HL60 cells at conc 2.8 ug/mL. The test is classed as functional, Homo sapiens.
Test [17] relates to HL-60. Nature of the test: Differentiating activity of compound in HL60 cells at conc 5.6 ug/mL. The test is classed as functional, Homo sapiens.
In test [18] the test system is HL-60. The test is described as follows: Differentiating activity of compound in HL60 cells at conc 0.0003 ug/mL. The test is classed as functional, Homo sapiens.
The test system of test [19] is HL-60. The test is described as follows: Differentiating activity of compound in HL60 cells at conc 0.003 ug/mL. The test is classed as functional, Homo sapiens.
The subject of test [20] is HL-60. The test is described as follows: Differentiating activity of compound in HL60 cells at conc 0.03 ug/mL. It is filed as functional, Homo sapiens.
For test [21], the system named is HL-60. The test is described as follows: Differentiating activity of compound in HL60 cells at conc 10 ug/mL. It is filed as functional, Homo sapiens. In a few lines: as §2
Test [22] has as its system HL-60. The test is described as follows: Differentiating activity of compound in HL60 cells at conc 50 ug/mL. The test is classed as functional, Homo sapiens. In a few lines: as §2

Turning to `CC1=C(/C=C/C(C)=C/C=C/C(C)=C/C(=O)NCCCNC(=O)/C=C(C)/C=C/C=C(C)/C=C/C2=C(C)CCCC2(C)C)C(C)(C)CCC1`, the NBT positive cells with HL-60 [1] was found to be 33%; with HL-60 [3], 65%. Further, in the test on HL-60 [2], half-maximal inhibition (IC50) required 3.71 µg/mL (≈ 5.81 µM).
On to `CC1=C(/C=C/C(C)=C/C=C/C(C)=C/C(=O)Nc2ccn([C@@H]3O[C@H](CO)C(O)[C@@H]3O)c(=O)n2)C(C)(C)CCC1` (some centres not stated), for which the figures for the NBT positive cells with HL-60 [4] and in the test on HL-60 [5] were 29% and 37%, respectively. Further, the IC50 (in general, the concentration at which inhibition is half-maximal) in the test on HL-60 [2] was under 0.32 µg/mL.
For `CC1=C(/C=C/C(C)=C/C=C/C(C)=C/C(=O)OC/C=C(\C)C2=CC(=O)C(C)(C)O2)C(C)(C)CCC1`, the NBT positive cells in the test on HL-60 [4] amounted to 33%; in the test on HL-60 [5], 34%. Further, the IC50 in the test with HL-60 [2] was under 0.32 µg/mL.
Turning to `CC1=C(/C=C/C(C)=C/C=C/C(C)=C/C(=O)Nc2ccn([C@@H]3O[C@@H]4CO[Si](C(C)C)(C(C)C)O[Si](C(C)C)(C(C)C)OC4[C@@H]3O)c(=O)n2)C(C)(C)CCC1` (some centres not stated), the NBT positive cells was 44% with HL-60 [6] and 54% in the test on HL-60 [7]. In addition, in the test on HL-60 [8], the IC50 was under 0.32 µg/mL.
Consider `CC1=C(/C=C/C(C)=C/C=C/C(C)=C/C(=O)O[C@H]2C(O)[C@@H](CO)O[C@H]2n2cnc3c(N)ncnc32)C(C)(C)CCC1` (some centres not stated), for which the NBT positive cells came out at 34% in the test on HL-60 [9] and 36% in the test on HL-60 [10]. In the test on HL-60 [2], this molecule returned an IC50 of 1.96 µg/mL (≈ 3.57 µM).
`CC1=C(/C=C/C(C)=C/C=C/C(C)=C/C(=O)Nc2ncnc3c2ncn3[C@@H]2O[C@H](CO)C(O)[C@@H]2O)C(C)(C)CCC1` (some centres not stated): the NBT positive cells in the test with HL-60 [6] was determined as 41%; in the test with HL-60 [7], 46%. In the test with HL-60 [2], this molecule had an IC50 of under 0.32 µg/mL.
For `CC1=C(/C=C/C(C)=C/C=C/C(C)=C/C(=O)Nc2ncnc3c2ncn3[C@@H]2O[C@@H]3CO[Si](C(C)C)(C(C)C)O[Si](C(C)C)(C(C)C)OC3[C@@H]2O)C(C)(C)CCC1` (some centres not stated), the NBT positive cells in the test on HL-60 [9] and with HL-60 [10] was 31% in each case. Moreover, the IC50 in the test on HL-60 [2] amounted to 2.08 µg/mL (≈ 2.63 µM).
Consider `CC1=C(/C=C/C(C)=C/C=C/C(C)=C/C(=O)Nc2ccc(N(CCCl)CCCl)cc2)C(C)(C)CCC1`, for which the NBT positive cells with HL-60 [11] was 43%; with HL-60 [12] it was 24%. This molecule returned an IC50 with HL-60 [2] of 3.7 µg/mL (≈ 7.18 µM).
On to `Nc1ccn([C@@H]2O[C@H](CO)[C@@H](O)[C@@H]2O)c(=O)n1` [CYTARABINE], for which the NBT positive cells in the test with HL-60 [4] amounted to 5%; with HL-60 [13], 20%; in the test on HL-60 [14] it was 8%. The 50% inhibitory concentration (IC50) in the test on HL-60 [2] was determined as 0.029 µg/mL (≈ 0.119 µM).
In the case of `C[S+](C)[O-]` [DIMETHYL SULFOXIDE], the NBT positive cells worked out at 12% in the test on HL-60 [15], 28% with HL-60 [16] and 53% with HL-60 [17].
On to `CC1=C(/C=C/C(C)=C/C=C/C(C)=C/C(=O)O)C(C)(C)CCC1` [TRETINOIN], for which the NBT positive cells with HL-60 [18] stood at 34%; in the test with HL-60 [19], 67%; in the test with HL-60 [20], 89%.
Consider `Nc1ncnc2c1ncn2[C@@H]1O[C@H](CO)[C@@H](O)[C@@H]1O` [VIDARABINE], for which the NBT positive cells in the test on HL-60 [21] amounted to 9%; in the test on HL-60 [22] it was 12%. In addition, the IC50 in the test with HL-60 [2] is 20.9 µg/mL (≈ 78.2 µM).
